# From PubChem
# Most compounds without a hit are left out; they make up all but 3.7% or so of the library.
# KCNK3 block: human KCNK3 channel inhibition, primary screen. actives 0.84% (n = 340,000). B-score at 10 µM. AID 602410. CHO-KCNK3 thallium flux, FluxOR fluorescence; stronger effect = lower value;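 active = B-score under library mean minus 4 SD, starting fluorescence ratio at most library mean plus 5 SD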;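 also: more negative B-score means stronger inhibition of thallium flux through KCNK3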
# Target sequence (O14649 whole entry, looked up): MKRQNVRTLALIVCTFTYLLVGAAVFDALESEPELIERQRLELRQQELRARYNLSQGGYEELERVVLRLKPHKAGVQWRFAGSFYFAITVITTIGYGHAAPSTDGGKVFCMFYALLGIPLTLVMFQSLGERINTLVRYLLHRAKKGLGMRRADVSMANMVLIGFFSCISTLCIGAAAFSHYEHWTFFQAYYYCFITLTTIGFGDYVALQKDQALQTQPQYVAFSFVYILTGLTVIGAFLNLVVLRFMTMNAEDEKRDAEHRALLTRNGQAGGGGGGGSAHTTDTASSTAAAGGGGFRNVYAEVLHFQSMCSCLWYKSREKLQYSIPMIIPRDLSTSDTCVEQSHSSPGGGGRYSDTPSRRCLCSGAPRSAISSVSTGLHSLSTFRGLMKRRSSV
# Kir21 inh: Kir2.1 (mouse) channel inhibition; HEK293-Kir2.1, FluxOR thallium flux fluorescence; stronger effect = lower value; B-score at 10 µM; actives 0.85% (n = 310,000); AID 1672;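 active = fluorescence ratio B-score at or below minus 3 SD of library scores, with starting-brightness B-score within 2 SD, cut at about -4.2 in these data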;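 also: channel flux triggered by added potassium and thallium sulfate stimulus; B-score of peak minus minimum fluorescence over baseline after thallium stimulus; more negative B-score means stronger Kir2.1 block with less thallium influx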
# KCNQ1 pot: potentiators or activators of human KCNQ1 potassium channel; P51787; CHO-K1 KCNQ1, thallium flux FluxOR fluorescence; stronger effect = higher value; B-score at 10 µM; actives 0.35% (n = 310,000); AID 2648;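 active = fluorescence ratio B-score, a plate-corrected score, at least three library SD, with initial intensity B-score within 5 SD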
#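 Medium – assay buffer, equal DMSO in all wells · Material – CHO-K1 cell line with stable KCNQ1 potassium channel expression · Signal – kinetic FluxOR thallium fluorescence, 10-s 1-Hz baseline, 110-s post-stimulus read · Compound – single concentration per compound, DMSO matched to controls · Schedule – 37 °C overnight plating, 90-min dark dye load, 20-min compound pretreatment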
# KCNQ1 inh: blocks the human KCNQ1 potassium channel; actives 1.3% (n = 310,000); AID 2642; P51787; CHO-K1 KCNQ1, FluxOR thallium flux fluorescence; stronger effect = higher value; B-score at 10 µM;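 active = compounds whose thallium flux B-score, printed positive for inhibition, exceeds three library SD while starting fluorescence stays within three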;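 also: channel opened by potassium depolarization with thallium stimulus after 20 min compound exposure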
# hERG rescue: hERG (human) protection from proarrhythmic block. Q12809. CHO-hERG, FluxOR thallium flux, dofetilide IC70 present. activation (rescue from dofetilide block), less the hit threshold, % at 10 µM. actives 0.51% (n = 310,000). AID 1511;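 active = activation above the mean of controls blocked by dofetilide plus 5 SD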;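 also: thallium influx through hERG after potassium depolarization seen as dye fluorescence rise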
# KCNK9 inh: inhibitors of human KCNK9 two-pore domain potassium channel; Q9NPC2; HEK293 KCNK9, FluxOR thallium flux fluorescence; stronger effect = lower value; B-score at 10 µM; actives 1.2% (n = 310,000); AID 488922;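 active = ratio B-score over 3 SD below the library mean, with starting fluorescence within 5 SD of its mean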;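 also: negative B-score means less thallium flux so channel inhibition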
# KCNK9 inh conf: confirmation of human KCNK9 potassium channel inhibitors; shares compounds with KCNK9 inh; AID 492992; inhibition, % at 10 µM; HEK293 KCNK9 cells, FluxOR thallium flux fluorescence; actives 43% (n = 4,900);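 active = thallium signal inhibited by more than 5 SD of the compound-free buffer control wells, on both duplicate plates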;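 also: 0% = assay buffer control wells without compound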
# Kir2-1 spec: tests whether KCNK9 modulators also affect mouse Kir2.1; Kir2.1 cells, FluxOR thallium flux fluorescence; shares compounds with KCNK9 inh; inhibition, % at 10 µM; AID 492993; actives 4% (n = 4,900);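 active = thallium signal drop more than 5 SD beyond the mean of the no-compound control wells, seen in both duplicate plates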;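 also: signal is fluorescence rise after thallium addition divided by baseline fluorescence; plate controls were assay buffer only for no effect and full block by chlorpromazine control for full effect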
# HEK293 Tl ctr: second check of KCNK9 modulator effects in non-induced HEK293 cells. shares compounds with KCNK9 inh. FluxOR thallium flux. inhibition, % at 10 µM. actives 40% (n = 4,900). AID 492997;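 active = thallium signal drop beyond 5 SD of the untreated control mean, on both duplicate plates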;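 also: plate controls were buffer only IC0 wells for no effect and SID17386958 at its maximal inhibitory level for full effect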
# Starred values were filed as active, the others as inactive; i = inactive; nt = not tested or not shown.
SMILES,KCNK3 block,Kir21 inh,KCNQ1 pot,KCNQ1 inh,hERG rescue,KCNK9 inh,KCNK9 inh conf,Kir2-1 spec,HEK293 Tl ctr
CC(C)C(C)NC(=O)COc1ccc(-c2ccccc2)cc1 (stereo not drawn),i,-0.04,i,i,-10,-9.9*,34%*,i,i
CCOc1cc(CNCCSc2nnnn2C)cc(Br)c1OCc1ccccc1F,i,0.04,i,i,-21,-9.5*,i,i,32%*
O=C(c1ccccc1Cl)N1N=C(c2ccc(Br)cc2)CC1c1nc2ccccc2[nH]1 (stereo not drawn),i,0.03,i,i,-7,-8.9*,36%*,i,30%*
CCc1ccc(N(C(=O)c2snc(C(N)=O)c2N)C(C(=O)NCC2CCCO2)c2cccs2)cc1 (stereo not drawn),i,3.1,i,i,-18,i,i,i,i
COc1ccccc1NC(=O)c1ccc(-c2ccc(Br)cc2)o1,i,1.8,i,i,-2,-11*,33%*,i,30%*
COc1c(C)cc(Br)cc1C(=O)Nc1cccc(NC(=O)c2ccco2)c1,-11*,-0.29,i,i,-15,-11*,67%*,i,i
Cc1ccc(NC(=O)NCc2cccn2C)cc1C,i,-0.69,i,i,-4,i,nt,nt,nt
COc1ccc(OCCCC(=O)Nc2cc(S(=O)(=O)N3CCCCC3)ccc2C)cc1,i,nt,nt,nt,nt,nt,nt,nt,nt
COC(=O)CCCC(=O)N1CCCC(C(=O)c2ccc(OC)cc2C)C1 (stereo not drawn),i,-0.48,i,i,0,i,i,i,i
Cc1ccc(Nc2nc(Cl)nc3ncn(C)c23)c(C)c1,i,nt,nt,nt,nt,nt,nt,nt,nt
CC(C)(C)c1ccc(OCCOc2ccc(C(C)(C)C)cc2NC=O)c(NC=O)c1,i,0.1,i,i,-9,-8.2*,34%*,i,i
CCCC(=O)NC(=S)Nc1ccccc1N1CCOCC1,i,-0.13,i,i,0,i,nt,nt,nt
Cc1c(C(=O)N2CC[C@@H](N3CCC(O)CC3)[C@H](O)C2)[nH]c2ccc(Cl)cc12,i,1.7,i,i,-7,i,nt,nt,nt
CCOC(=O)c1c(NC(=O)CSc2c[nH]c3ccccc23)sc2c1CCCC2,i,-0.32,i,i,-8,i,i,i,i
CC(SC1=NCCS1)C(=O)Nc1nnc(-c2ccc(Br)cc2)s1 (stereo not drawn),i,1.2,i,i,-6,-18*,i,i,22%*
Cc1cccc(C(=O)NCC(=O)N2CCN(c3ccccn3)CC2)c1,i,nt,nt,nt,nt,nt,nt,nt,nt
O=C(O)c1cnn(-c2nc(-c3ccc(Br)cc3)cs2)c1C(F)(F)F,i,0.95,i,i,2,i,nt,nt,nt
C[C@]12CCC(O)CC1CCC1C2CC[C@]2(C)C(c3cc(C(F)(F)F)n[nH]3)CCC12 (stereo partly drawn),i,2,i,i,-9,-13*,33%*,i,63%*
Cc1nn(Cc2ccccc2)c(=O)n1N(C)c1ncc(C(F)(F)F)cc1Cl,i,-0.16,i,i,-4,i,i,i,i
CCCCCn1c(CN2CCN(c3cccc(Cl)c3)CC2)nc2c1c(=O)n(C)c(=O)n2C,i,-0.14,i,i,-7,i,nt,nt,nt
Cc1cccc(C)c1NC(=O)CSc1nnc(Cn2nnc(-c3ccccc3)n2)n1-c1ccccc1,i,-1,i,i,-13,i,nt,nt,nt
CCOC(=O)CN(C(=O)COc1nc(-c2ccccc2)cc(C)c1C#N)c1ccccc1,i,-0.18,i,i,-10,i,nt,nt,nt
COc1ccc(-c2c3c(cc4ncn(Cc5ccccc5)c24)COC3=O)cc1,i,nt,nt,nt,nt,nt,nt,nt,nt
Cc1cc(Cn2nc(-c3ccccc3)cc2C(=O)NCc2cccc(Br)c2)on1,i,-0.2,i,i,-9,i,nt,nt,nt
O=C(COc1ccc2c3c(c(=O)oc2c1)CCC3)Nc1ccccn1,i,0.21,i,i,-8,i,nt,nt,nt
SMILES,KCNK3 block,Kir21 inh,KCNQ1 pot,KCNQ1 inh,hERG rescue,KCNK9 inh,KCNK9 inh conf,Kir2-1 spec,HEK293 Tl ctr
CN(C)S(=O)(=O)c1cc(NC(=O)COC(=O)c2nc(Cl)ccc2Cl)ccc1Cl,i,nt,nt,nt,nt,nt,nt,nt,nt
O=C(OCc1nnc(-c2ccccc2)o1)c1ccc(Cl)cc1,i,0,i,i,-10,i,nt,nt,nt
CC(=O)c1c(C(C)=O)c(C)n(-c2cccc([N+](=O)[O-])c2)c1C,i,-1.1,i,i,-2,i,nt,nt,nt
Cc1ccccc1Cn1nc(C)c(NC(=O)c2noc3c2CC(C(C)(C)C)CC3)c1C (stereo not drawn),i,0.74,i,i,-4,i,nt,nt,nt
Cn1cccc1C(=O)OCC(=O)Nc1ccc2c(c1)OCCO2,i,nt,nt,nt,nt,nt,nt,nt,nt
CC(=O)c1cccc(NCC(=O)Nc2cccc(S(=O)(=O)N3CCCCC3)c2)c1,i,1.1,i,i,-14,i,nt,nt,nt
Cc1cc(C)c(OCC(=O)Nc2ccccc2N2CCOCC2)c(C)c1,-10*,-2,i,i,-7,-10*,i,i,48%*
Cc1nonc1OCC(C)(COc1nonc1C)NC(=O)c1ccc(Cl)cc1,i,0.01,i,i,-10,-9.1*,46%*,i,36%*
O=C(Cc1coc2cc3c(cc12)CCC3)OCc1cc(=O)n2c(n1)sc1ccccc12,i,1.5,i,i,-16,i,i,i,i
Cc1cc(C)c(S(=O)(=O)c2cccc(Cl)c2)c(Cl)n1,i,-0.36,i,i,-9,i,nt,nt,nt
Oc1ccccc1Oc1c(F)c(F)nc(N2CCCC2)c1F,i,-1.8,i,i,-13,i,nt,nt,nt
Cc1cc(Br)ccc1-n1[nH]c(C)c(C=Nc2cccc3nsnc23)c1=O,i,-1.2,i,i,-6,i,i,i,i
Cc1cccc(-c2nnc(SCc3nc4ccccc4[nH]3)n2Cc2ccco2)c1,i,-0.03,i,i,-28,i,nt,nt,nt
CC1CCCC(C)N1C(=O)CN1C(=O)NC2(CCOc3ccccc32)C1=O (stereo not drawn),i,nt,nt,nt,nt,nt,nt,nt,nt
O=c1[nH]c2ccccc2n2c(=S)[nH]nc12,i,-0.25,i,i,-12,i,nt,nt,nt
Cc1ccccc1-c1cc(C(=O)O)n(CC2CC(c3cccnc3)=NO2)n1 (stereo not drawn),i,nt,nt,nt,nt,nt,nt,nt,nt
